Laboratory results published in the EternaBench riboswitch data.

Tested on: MS2 coat protein
Experiment: apparent Kd, MS2 coat protein; higher = weaker binding; RNA-MaP array; FMN 200 µM where present
In short: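 Green signal was scaled to red-channel RNA signal and control-cluster median Fmax, and the apparent Kd was taken as the median of filtered per-cluster binding-curve fits. The binding series used SNAP-549-labelled MS2 coat protein from 0.7 or 1.5 nM, doubling to 3 µM, on designs transcribed by stalled E. coli RNA polymerase on Illumina sequencing-chip clusters. Each series ran without and then with constant ligand in 100 mM Tris-HCl pH 7.5, 80 mM KCl, 4 mM MgCl2, BSA, DTT, yeast tRNA and Tween-20.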

[1] = designed as: OFF switch for flavin mononucleotide, no ligand
[2] = ligand present: flavin mononucleotide, designed as: OFF switch for flavin mononucleotide
[3] = designed as: ON switch for flavin mononucleotide, no ligand
[4] = ligand present: flavin mononucleotide, designed as: ON switch for flavin mononucleotide

GGGCCGGUGGAGAAGGAGCUUGCAAAAUGCAUGCUAGGAUAUCCACAUGAGGAUCACCCAUGUGGGAAUAUCUGGUUUUCACAG
apparent Kd [1]: 0.00398 µM | apparent Kd [2]: 0.00505 µM

GGGCGACAUGAGGAUCACCCAUGUAACCAAAACGAAGGAUAUGGGCCUGAACGUCCAGGACUAGAAGGUCGGAAAC
apparent Kd [3]: 0.022 µM | apparent Kd [4]: 0.018 µM

GGGCUGUCAGGAUAUUUUGGGCCCGGGUAAACCCGGGCCCGGGAGAAGGGACAUGAGGAUCACCCAUGUGGCCC
apparent Kd [1]: 0.0347 µM | apparent Kd [2]: 0.0373 µM

GGGUACAGCGGAGGAUAUCAUGUAAAUACAUGAGGAUCACCCAUGUCGAUGGAGACAUCGGAGAUUGAGAAGGCCGAUGUACCG
apparent Kd [3]: 0.173 µM | apparent Kd [4]: 0.00999 µM

GGGUACAGUGAGAAGGUCUGCGGAUUCCUUAACAUGAGGAUCACCCAUGUAGAAGGAUAUCACAGGUAAAGGUCGGCUAACGAU
apparent Kd [1]: 0.00536 µM | apparent Kd [2]: 0.00658 µM

GGGUACAUCGGAGGAUAUAAUGUAAAUACAUGAGGAUCACCCAUGUCGAUGGAGACAUCGGAGAUUGAGAAGGCCGAUGUACCG
apparent Kd [3]: 0.11 µM | apparent Kd [4]: 0.0384 µM

GGGUACAUCGGAGGAUAUCAUGUAAAUACAUGAGGAUCACCCAUGUCGAUGGAGACAUCGGAGAUUGAGAAGGCCGAUGUACCG
apparent Kd [3]: 0.452 µM | apparent Kd [4]: 0.0259 µM

GGGUACAUCGGAGGAUAUCAUGUAAAUACAUGAGGAUCACCCAUGUCGAUGGAGACAUCGGAGAUUGAGAAGGCCGAUGUACUG
apparent Kd [3]: 0.169 µM | apparent Kd [4]: 0.0085 µM

GGGUACAUCGGAGGAUAUCAUGUAAAUACAUGAGGAUCACCCAUGUCGAUGGAGACAUCGGAGGUUGAGAAGGCCGAUGUACCG
apparent Kd [3]: 0.961 µM | apparent Kd [4]: 0.0185 µM

GGGUACAUCGGAGGAUAUCAUGUAGAUACAUGAGGAUCACCCAUGUCGUACGAGAGUACGGAGAUUGAGAAGGCCGAUGUACCG
apparent Kd [3]: 0.031 µM | apparent Kd [4]: 0.0147 µM

GGGUACCUCGGAGGAUAUCAUGUAAAUACAUGAGGAUCACCCAUGUCGAUGGAGACAUCGGAGAUUGAGAAGGCCGAUGUACCG
apparent Kd [3]: 0.168 µM | apparent Kd [4]: 0.00932 µM

GGGUAGAUCCGAGGAUAUACAAUCCGGAAACGGUACAUGAGGAUCACCCAUGUAGAAGGCGGAUCUACAGGUACUAAAGUAGGG
apparent Kd [1]: 0.016 µM | apparent Kd [2]: 0.0142 µM

GGGUCAACAUGAGGAUCACCCAUGUAGGAUAUCGCUAUUGUAAUCAUGAAACAUGAUUACAAUAGCGAGAAGGACAUAUGCGGG
apparent Kd [1]: 0.042 µM | apparent Kd [2]: 0.0741 µM

GGGUCACAUGAGGAUCACCCAUGUGAGGAUAUGAUACUAUGUACUUCGGUACAUAGUAUCAGAAGGCACAUAAA
apparent Kd [1]: 0.0366 µM | apparent Kd [2]: 0.123 µM

GGGUGACAUGAGGAUCACCCAUGUGAGGAUAUCUGGAUACUCUUUAUUUUAGAUAUCCAGAGAAGGCACACCCU
apparent Kd [1]: 0.501 µM | apparent Kd [2]: 0.306 µM

GGGUGAGACGAGAAGGGAUUUUCACAUGAGGAUCACCCAUGUCGAGUAGUCAGGAUAUCGGGCCAUGAUUACCCUAUAGAAGAC
apparent Kd [3]: 0.298 µM | apparent Kd [4]: 0.0705 µM

GGGUGAUCCUUAGGAUAUCCCGCGCCAAAGUGCGUUUAUACUACAUGAGGAUCACCCAUGUAACGGGAGAAGGGAGGAAGCCCG
apparent Kd [3]: 0.011 µM | apparent Kd [4]: 0.00431 µM

GGGUGGCGUAGAGGAUAUGUGUUACAUGAGGAUCACCCAUGUGCAUAUGAUGUUCGUGUGUGUGCAUAGAAGGCUACGUCGCUA
apparent Kd [3]: 0.0283 µM | apparent Kd [4]: 0.0243 µM

GGGUGGCGUAUAGGAUAUAUGGUACAUGAGGAUCACCCAUGUACAUAUGAUGUUCAUGUUUGUGUAUAGAAGGAUACGUCGGGA
apparent Kd [3]: 0.00944 µM | apparent Kd [4]: 0.00886 µM

GGGUGUGAAGGAUAUACAUGAGGAUCACCCAUGUGAGAGGAGGAGGUUGAGGAGGUUGGUAGAAGGUCAGGAGG
apparent Kd [1]: 0.169 µM | apparent Kd [2]: 0.142 µM

GGGUUCAUCGGAGGAUAUCAUGUAAAUACAUGAGGAUCACCCAUGUCGAUGGAGACAUCGGAGAUUGAGAAGGCCGAUGUACCG
apparent Kd [3]: 0.186 µM | apparent Kd [4]: 0.00918 µM

GGUACCAACACAGGAUAUCCUAUCCUUUGGGUAGGAGAAGGGUGAAACAUGAGGAUCACCCAUGUGGUGCCAGGGCGUGAGCCC
apparent Kd [3]: 1.23 µM | apparent Kd [4]: 0.206 µM

GGUACUCAAAGAGUACCAAUACGAACAUGAGGAUCACCCAUGUAGGAUAUAAAACCGCCGGAGUAUUAGAAGGACAUGUGCCUA
apparent Kd [1]: 0.0115 µM | apparent Kd [2]: 0.0105 µM

GGUACUCAAAGAGUACGGAGUCGAACAUGAGGAUCACCCAUGUAGGAUAUGCGAGUUUUGAAUUUGCAGAAGGACAUUUGCAGC
apparent Kd [1]: 0.00962 µM | apparent Kd [2]: 0.0112 µM

GGUAGAAACAUUAACAUGAGGAUCACCCAUGUCAAAAGAAAUGAGGAUAUCGUAUACAAUGUAUAUGAGAAGGCAUGGUCUGCC
apparent Kd [3]: 0.00917 µM | apparent Kd [4]: 0.00645 µM

GGUAGACAUGAGGAUCACCCAUGUGAGGAUAUCGUCAUAGAUGCAAAAGCAUCUAUGACGAGAAGGUACAUGCC
apparent Kd [1]: 0.0331 µM | apparent Kd [2]: 0.0343 µM

GGUAUCCGGCAGGAUAUUGUGAGAAUCUGUAAGCGAGAAGGGCCAACAUGAGGAUCACCCAUGUACCAUUGAGA
apparent Kd [1]: 0.0523 µM | apparent Kd [2]: 0.0451 µM

GGUCAACAUGAGGAUCACCCAUGUAAGCCAAGGCAAGGAUAUGGGUAUAGGGUACUAGGGUUAGAAGGUGCCAAUA
apparent Kd [3]: 0.144 µM | apparent Kd [4]: 0.182 µM

GGUCGCAAGUAAGGAUAUGCAUAUGAAACAUAUGCAGAAGGUACAUGAGGAUCACCCAUGUUAAUGCAAAGCGAAUAAGCGACC
apparent Kd [1]: 0.0155 µM | apparent Kd [2]: 0.0196 µM

GGUCGGAAUUUCGACGGCCUGAGGGAGGAUAUACAAGGCCGGCGUCGCACAUGAGGAUCACCCAUGUAGAAGGCCCAAGGCCUG
apparent Kd [1]: 0.006 µM | apparent Kd [2]: 0.0072 µM

GGUCGUCACAUUUACAUGAGGAUCACCCAUGUCGAAAGACAUGAGGAUAUGCUACCUAAUUGGUAGCAGAAGGCAUGGACGACC
apparent Kd [3]: 0.455 µM | apparent Kd [4]: 0.234 µM

GGUGCCAUGUAGAAGGCAGAUCUGAUUCAGAUCUGAGGAUAUACAUGAGGAUCACCCAUGUAAAUGCACCGCACGAGAGUGCAA
apparent Kd [1]: 0.0331 µM | apparent Kd [2]: 0.149 µM

GGUGCGUAUGUGAGGAUAUGCUGGUCCUUGGAUCAGCAGAAGGCACAUGAGGAUCACCCAUGUGGUGUCGUACA
apparent Kd [1]: 0.347 µM | apparent Kd [2]: 0.0401 µM

GGUGCGUAUGUGAGGAUAUGCUGGUCCUUGGAUCAGCAGAAGGCACAUGAGGAUCACCCAUGUGGUGUCGUUCC
apparent Kd [1]: 0.397 µM | apparent Kd [2]: 0.0293 µM

GGUGCUAUGUAGAAGGCAGAUCUGAUUCAGAUCUGAGGAUAUACAUGAGGAUCACCCAUGUUAUGCACCAGCACGAGAGUGCAG
apparent Kd [1]: 0.00807 µM | apparent Kd [2]: 0.014 µM

GGUGGACAUGAGGAUCACCCAUGUGAGGAUAUCGGCCGGUUCGUGGUGGCUGGCCUCUCGAGAAGGCGCAUAGU
apparent Kd [1]: 0.0581 µM | apparent Kd [2]: 0.0719 µM

GGUGGACAUGAGGAUCACCCAUGUGAGGAUAUCGGCUAUCUACUCGCUGACGGCUGCUCGAGAAGGCGCAUUGU
apparent Kd [1]: 0.0621 µM | apparent Kd [2]: 0.0588 µM

GGUGGACAUGAGGAUCACCCAUGUGAGGAUAUCGGCUAUCUACUCGCUGACGGUUGCUCGAGAAGGCACAUUGU
apparent Kd [1]: 0.126 µM | apparent Kd [2]: 0.206 µM

GGUGGACAUGAGGAUCACCCAUGUGAGGAUAUCGGCUGGUACGUGUUGGCUGGCAUCUCGAGAAGGCACAUCGU
apparent Kd [1]: 0.0562 µM | apparent Kd [2]: 0.135 µM

GGUGGUGUCCGAGGAUAUCGUUAGGCGUUGUUGCGAGAAGGCGGACAUGAGGAUCACCCAUGUUUGAUAAAAGAGGAGGUUGUG
apparent Kd [1]: 0.0861 µM | apparent Kd [2]: 0.13 µM

GGUGUGAGGCAGGAUAUGCUAUAUGUUAGUAAUGCAGAAGGGUCUACAUGAGGAUCACCCAUGUGUGCGGUUGA
apparent Kd [1]: 0.0906 µM | apparent Kd [2]: 0.394 µM

GGUUGGCGAGGAUAUACAUGAGGAUCACCCAUGUGAGAGAAAAAAGUGAGUAAGAAAAGUAGAAGGCGCUGACG
apparent Kd [1]: 0.0401 µM | apparent Kd [2]: 0.302 µM

GGUUGGCGAGGAUAUACAUGAGGAUCACCCAUGUGGUCCUGUGGCUGAUCUUGCCUUUGUAGAAGGCGCAAAUC
apparent Kd [1]: 0.0185 µM | apparent Kd [2]: 0.0378 µM

GGUUGUAAUGUCAGCGAGUGUUAGAGAAGGUACAUGAGGAUCACCCAUGUACGUGAUCUUGCGAGUAAGGAUAUCUGUUAUUCA
apparent Kd [1]: 0.0052 µM | apparent Kd [2]: 0.0055 µM

GGUUGUCAUCGUCAUCCUUUCUGUACAUGAGGAUCACCCAUGUAGGAUAUGCUGCUCUCGGUGUGGCAGAAGGGCGUGUGUGUU
apparent Kd [1]: 0.0405 µM | apparent Kd [2]: 0.0502 µM

GGUUUUGUGUAAGGAUAUGCAUCACUGAGAAAUUUAGUGAGGAAGAUCACAUGAGGAUCACCCAUGUAGAAGGUACACAUGUGG
apparent Kd [1]: 0.0579 µM | apparent Kd [2]: 0.0892 µM

GUAAAUCAUGUAGGAUAUGCAUGGCGAAGCUACGCAGAAGGACAUGAGGAUCACCCAUGUUCUAGCGUCUGAGUUCAGAUGCAA
apparent Kd [1]: 0.0193 µM | apparent Kd [2]: 0.0459 µM

GUAAUAAAGAUCCAAUUAUACAACAUGAGGAUCACCCAUGUGCAGGAUAUCGUGUGUUUUUUAUUCGAGAAGGGCAAAUUCAUU
apparent Kd [1]: 0.0519 µM | apparent Kd [2]: 0.146 µM

GUACAGCGACAUGAGGAUCACCCAUGUAGCCGCCGAUCGUCGCAGGAUAUGGCAAAGGUUAACAGUCAGAAGGGUGAUGUUCGA
apparent Kd [3]: 0.0736 µM | apparent Kd [4]: 0.0413 µM

GUACAGUAGUGAGGAUAUACGAGAUCGAUAGAUCGGCGAUCCAUUUAUACAUGAGGAUCACCCAUGUAGAAGGCACUUCUGUAC
apparent Kd [1]: 0.00573 µM | apparent Kd [2]: 0.0617 µM

GUACCUUAUGAGAAGGCGAUCAUAAAACAUGAUCGAGGAUAUCAUGUAAACAUGAGGAUCACCCAUGUAUGGGUAUUAUGGUAC
apparent Kd [3]: 0.0687 µM | apparent Kd [4]: 0.0175 µM

GUACCUUAUGAGAAGGCGAUCAUUAAACAUGAUCGAGGAUAUCAUGAAAACAUGAGGAUCACCCAUGUAUGGGUAUUAUGGUAC
apparent Kd [3]: 0.0336 µM | apparent Kd [4]: 0.0164 µM

GUACCUUAUGAGAAGGCGGUCAUGAAACAUGAUCGAGGAUAUCAUGUAAACAUGAGGAUCACCCAUGUAUGGGUAUUAUGGUAG
apparent Kd [3]: 0.0702 µM | apparent Kd [4]: 0.0138 µM

GUACUACAUGAGGAUCACCCAUGUCAGGAUAUGUGAAUUUCAUCAAAAGAUGAAAUUCGUAGAAGGGACAGUAC
apparent Kd [1]: 0.0222 µM | apparent Kd [2]: 0.0294 µM

GUAGAGGAUUGAGGAUAUGCAGAGAGAUCAUGCGCGUCGCGCACAUGAGGAUCACCCAUGUAAGAGCAGAAGGUAACUAUGAAC
apparent Kd [1]: 0.0668 µM | apparent Kd [2]: 0.0434 µM
